TCR CD3 inh: human TCR-CD3 binding inhibition; hit rate 0.37% among 360,000; AID 651800; inhibition, % at 9.4 µM; TAMRA-labeled TCR probe fluorescence, biochemical; in the data active = inhibition above about 19%;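 note: recombinant mutant TCR 2C K166C tagged with TAMRA read by polarization; 0% = receptor in buffer alone and 100% = receptor with positive control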
GSTO1 counter: blocks human GSTO1 in RBBP9 counter-screen; hit rate 1.1% among 300,000; P78417; recombinant GSTO1, activity-based probe fluorescence polarization; inhibition, % at 5.96 µM;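 active = inhibition above the campaign mean inhibition plus 3 SD, cut at about 35% in these data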;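 note: 0% = GSTO1-1 with DMSO and 100% = wells lacking GSTO1-1 enzyme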
SIAE primary: blocks human sialic acid acetylesterase; Q9HAT2; SIAE FP-Rh probe binding, fluorescence polarization; inhibition, % at 9.66 µM; hit rate 0.69% among 370,000;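 active = inhibition above a cutoff: mean of compounds within the control limits plus 3 SD of those, cut at about 17% in these data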;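 note: 0% = plate median of compound wells and 100% = probe without SIAE protein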
Apaf-1 inh: blocks human Apaf-1 apoptosome activity; reconstituted apoptosome caspase-3 activity, DEVD-Rh110 fluorescence; inhibition, % at 20 µM; hit rate 0.71% among 330,000; O14727; active = inhibition of at least 40% at 20 µM;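 note: plate controls were DMSO wells for no effect and DEVD-CHO caspase inhibitor wells for full effect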
Target sequence (O14727 whole entry, looked up): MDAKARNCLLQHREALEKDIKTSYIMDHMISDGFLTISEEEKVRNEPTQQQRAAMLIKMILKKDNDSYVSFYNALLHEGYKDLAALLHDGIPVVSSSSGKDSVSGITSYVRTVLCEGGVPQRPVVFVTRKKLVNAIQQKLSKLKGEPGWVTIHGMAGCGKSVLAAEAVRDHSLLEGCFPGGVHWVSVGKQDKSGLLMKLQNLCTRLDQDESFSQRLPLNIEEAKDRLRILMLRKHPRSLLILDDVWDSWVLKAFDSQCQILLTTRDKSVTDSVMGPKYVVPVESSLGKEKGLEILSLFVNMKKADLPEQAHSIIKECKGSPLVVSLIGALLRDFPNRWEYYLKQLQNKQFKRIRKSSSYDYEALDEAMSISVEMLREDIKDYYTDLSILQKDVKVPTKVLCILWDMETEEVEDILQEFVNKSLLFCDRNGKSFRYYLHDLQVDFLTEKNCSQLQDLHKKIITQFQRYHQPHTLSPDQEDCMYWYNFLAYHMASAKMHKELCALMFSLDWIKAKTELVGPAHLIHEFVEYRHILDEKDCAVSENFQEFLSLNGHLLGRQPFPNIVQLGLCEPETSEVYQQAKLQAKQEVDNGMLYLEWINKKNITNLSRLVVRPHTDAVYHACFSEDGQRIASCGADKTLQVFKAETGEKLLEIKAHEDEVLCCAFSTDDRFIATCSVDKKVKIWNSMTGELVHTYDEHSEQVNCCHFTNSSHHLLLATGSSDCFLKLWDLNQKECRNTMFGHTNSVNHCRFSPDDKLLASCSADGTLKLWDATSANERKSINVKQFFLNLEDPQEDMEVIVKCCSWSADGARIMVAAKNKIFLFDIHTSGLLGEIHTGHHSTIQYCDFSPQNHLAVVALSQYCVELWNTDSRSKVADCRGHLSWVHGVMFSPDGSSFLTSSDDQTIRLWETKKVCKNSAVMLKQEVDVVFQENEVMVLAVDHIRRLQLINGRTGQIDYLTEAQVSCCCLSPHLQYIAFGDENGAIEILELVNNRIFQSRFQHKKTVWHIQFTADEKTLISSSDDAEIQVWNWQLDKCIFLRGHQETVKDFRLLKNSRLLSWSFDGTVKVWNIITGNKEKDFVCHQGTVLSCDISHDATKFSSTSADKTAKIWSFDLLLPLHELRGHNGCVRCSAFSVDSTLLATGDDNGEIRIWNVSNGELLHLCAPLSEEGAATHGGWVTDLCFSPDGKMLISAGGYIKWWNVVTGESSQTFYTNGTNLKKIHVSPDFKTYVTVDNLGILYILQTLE
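Material: cell-free apoptosome with Apaf-1, procaspase-3 and caspase-9; Buffer or medium: Hepes pH 7.5 with detergent and BSA; Reagent: cytochrome c trigger plus (Z-DEVD)2-Rh110 caspase-3 substrate; Times: compound with Apaf-1, dATP, procaspase-3 30 min, then 50 min reaction, room temperature; Technique: Rh110 fluorescence intensity.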
TDP2 inh: blocks human TDP2 phosphodiesterase activity. AID 720702. inhibition, % at 12.8 µM. hit rate 0.34% among 370,000. recombinant TDP2, T5PNP hydrolysis, p-nitrophenol absorbance 415 nm. O95551;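 active = inhibition above the mean of all tested compounds plus 3 SD, set per campaign, cut at about 25% in these data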;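 note: 0% = DMSO with enzyme and 100% = buffer with substrate but no TDP2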
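Incubation: 2 h at 37 °C; Test system: recombinant human TDP2; Quantity: enzyme 120 nM; Read-out basis: percent inhibition; Medium: 50 mM Tris-HCl pH 7.5 with Mg2+, KCl, DTT, BSA; Repeats: single replicate; Compound: 12.8 µM single point, 1% DMSO; Signal: epi absorbance; Reagent: 5 mM T5PNP chromogenic substrate; Benchmarks: no-enzyme high, DMSO-plus-enzyme low.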
PAD4 FP inh: blocks human protein arginine deiminase 4; inhibition, % at 6.36 µM; hit rate 0.41% among 330,000; recombinant PAD4, RCA probe fluorescence polarization; Q9UM07;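 active = percent inhibition above a cutoff equal to the mean of all tested compounds plus 3 SD, cut at about 15% in these data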;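 note: 0% = PAD4 with RCA probe and DMSO and 100% = probe without PAD4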
SIAE inh conf: human SIAE inhibition, confirmation; shares compounds with SIAE primary; SIAE FP-Rh activity-based probe, fluorescence polarization; inhibition, % at 9.66 µM; hit rate 13% among 2,300;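 active = mean inhibition of the replicates above the hit cutoff set in the primary screen, cut at about 17% in these data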;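 note: 0% = SIAE with DMSO and probe and 100% = probe without SIAE; inhibitors lower polarization as more probe stays unbound to SIAE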
Starred values were filed as active, the others as inactive. Most compounds without a hit are left out; they make up all but 2.4% or so of the library.

What do the screens show for `Cc1ccc(OCC(=O)Nc2cccc3nsnc23)c(C)c1`?
TCR CD3 inh: -1.5; GSTO1 counter: 4.8; SIAE primary: 32.8*; Apaf-1 inh: 1.1; TDP2 inh: 0.3; PAD4 FP inh: 1.5; SIAE inh conf: 1.0

Results for O=C(CN1CCN(Cc2ccccc2)CC1)Nc1nnc(C(F)(F)F)s1 ?
TCR CD3 inh: 1.8; GSTO1 counter: 7.2; SIAE primary: 7.0; Apaf-1 inh: 10.8; TDP2 inh: 9.8; PAD4 FP inh: -3.7

How did Cc1nc2c(C)cccc2cc1C(=O)N/N=C/c1cccnc1 do in these assays?
TCR CD3 inh: 0.7; GSTO1 counter: -3.7; SIAE primary: 18.3*; Apaf-1 inh: 1.1; TDP2 inh: -5.6; PAD4 FP inh: -5.6; SIAE inh conf: 2.5

What do the screens show for `Cc1cc(Nc2ccccc2C(=O)O)nc2nc3ccccc3c(=O)n12`?
TCR CD3 inh: 3.6; GSTO1 counter: -5.0; SIAE primary: 23.0*; Apaf-1 inh: 11.0; TDP2 inh: 0.3; PAD4 FP inh: -0.2; SIAE inh conf: -3.8

Results for Cc1cccc(C(CC(=O)O)n2cccc2)c1 (stereo not given) ?
TCR CD3 inh: -4.2; GSTO1 counter: -1.0; SIAE primary: 8.4; Apaf-1 inh: 8.5; TDP2 inh: -10.8; PAD4 FP inh: -2.2

What do the screens show for `Cc1nn(-c2ccccc2)c(Cl)c1C(=O)NNC(=O)c1ccncc1`?
TCR CD3 inh: 2.8; SIAE primary: -1.7; Apaf-1 inh: 1.0; TDP2 inh: 2.6; PAD4 FP inh: 5.6

How did Cc1ccccc1CN1CCN(C(=O)[C@H]2O[C@@H](n3cnc(C(N)=O)n3)[C@H](O)[C@@H]2O)CC1 do in these assays?
TCR CD3 inh: 3.9; SIAE primary: 18.7*; TDP2 inh: -1.6; SIAE inh conf: 29.0*

How did Cc1ccc(C(=O)C(OC(=O)CCC(=O)Nc2cccc(C)c2)c2ccccc2)cc1 (stereo not given) do in these assays?
TCR CD3 inh: 10.6; GSTO1 counter: -3.1; SIAE primary: 20.8*; Apaf-1 inh: -5.5; TDP2 inh: 9.6; PAD4 FP inh: 0.9; SIAE inh conf: -0.9

Results for CC(C(=O)N1CCc2ccccc21)N1CCN(c2ccccn2)CC1 (stereo not given) ?
TCR CD3 inh: 2.2; GSTO1 counter: -0.3; SIAE primary: -3.9; Apaf-1 inh: 0.3; TDP2 inh: 10.4; PAD4 FP inh: -4.1

How did Cc1ccc(C(=O)c2coc3ccc(O)c(Cl)c23)cc1 do in these assays?
TCR CD3 inh: 0.8; GSTO1 counter: 6.6; SIAE primary: 1.4; Apaf-1 inh: 6.7; TDP2 inh: 9.9; PAD4 FP inh: -0.3

Results for CCCCNC(=O)CCn1nc(-c2ccc(Cl)cc2)c2ccccc2c1=O ?
TCR CD3 inh: -2.6; GSTO1 counter: -3.0; SIAE primary: -2.2; Apaf-1 inh: 12.4; TDP2 inh: 17.1; PAD4 FP inh: 0.4

Results for COc1ccc(Nc2nnc(SC(C(=O)Nc3ccc(OC)c(Cl)c3)c3ccccc3)s2)cc1 (stereo not given) ?
TCR CD3 inh: -9.5; GSTO1 counter: -18.8; SIAE primary: 20.2*; Apaf-1 inh: 0.6; TDP2 inh: 4.5; PAD4 FP inh: -4.6; SIAE inh conf: -3.3

Results for Cc1cccc(-c2c3c(=O)n(C)c(=O)n(C)c3cn2CC2CCCO2)c1 (stereo not given) ?
TCR CD3 inh: 2.6; GSTO1 counter: -6.4; SIAE primary: 18.6*; Apaf-1 inh: -2.3; TDP2 inh: -2.6; PAD4 FP inh: -4.4; SIAE inh conf: -2.8

How did Nc1[nH]c(C(=O)c2ccccc2)c(-c2ccc(Cl)cc2Cl)c1C(=O)NCCc1c[nH]c2ccccc12 do in these assays?
TCR CD3 inh: 4.2; SIAE primary: 18.9*; TDP2 inh: -1.4; SIAE inh conf: 14.7

Results for Cc1ccccc1N1CCN(C2=NC(=O)/C(=C/c3cn[nH]c3-c3ccccc3)S2)CC1 ?
TCR CD3 inh: 8.1; GSTO1 counter: -1.4; SIAE primary: 23.7*; Apaf-1 inh: 0.9; TDP2 inh: -8.5; PAD4 FP inh: -8.8; SIAE inh conf: -5.5

What do the screens show for `C[C@H](O)[C@@H]1CN2CCc3c([nH]c4ccccc34)[C@@H]2C[C@@H]1N(C)C(=O)Nc1cccc2ccccc12`?
TCR CD3 inh: -7.4; SIAE primary: 21.9*; TDP2 inh: 13.0; SIAE inh conf: -5.9

What do the screens show for `CC[n+]1c(/C=C/N(C)c2ccccc2)oc2ccc(Cl)cc21`?
TCR CD3 inh: -8.9; GSTO1 counter: 3.0; SIAE primary: 2.9; Apaf-1 inh: 3.1; TDP2 inh: 3.7; PAD4 FP inh: -12.1

Results for c1cc2nnnn2nc1N1CCCCCC1 ?
TCR CD3 inh: 1.9; GSTO1 counter: -1.4; SIAE primary: -3.5; Apaf-1 inh: -3.4; TDP2 inh: 5.4; PAD4 FP inh: -2.5

What do the screens show for `NNC(=O)c1sc2nc(N3CCOCC3)c3c(c2c1N)CCCC3`?
TCR CD3 inh: 8.5; GSTO1 counter: 24.0; SIAE primary: 17.9*; Apaf-1 inh: 9.7; TDP2 inh: 10.7; PAD4 FP inh: 4.9; SIAE inh conf: 1.9

Results for C=C(C)C(=O)Oc1ccc(N=Nc2ccc(C)cc2)ccc1=O ?
TCR CD3 inh: 8.6; SIAE primary: 18.0*; TDP2 inh: 5.5; SIAE inh conf: 6.2

How did O=C(N/N=C/c1c(O)ccc2ccccc12)c1cccnc1 do in these assays?
TCR CD3 inh: 7.5; GSTO1 counter: 15.2; SIAE primary: 26.9*; Apaf-1 inh: 11.5; TDP2 inh: -4.0; PAD4 FP inh: -11.2; SIAE inh conf: -3.6

Results for CCCCCc1cc(=O)oc2c(C(CCN3CCN(c4ccccc4)CC3)c3ccc4c(c3)OCO4)c(OC)cc(OC)c12 (stereo not given) ?
TCR CD3 inh: -6.0; GSTO1 counter: 2.5; SIAE primary: 3.0; Apaf-1 inh: 25.2; TDP2 inh: 4.8; PAD4 FP inh: 3.0

Results for Cc1cc(C)nc(/N=C(\N)Nc2ccc3c(c2)OCCO3)n1 ?
TCR CD3 inh: -6.4; GSTO1 counter: 9.0; SIAE primary: 17.9*; Apaf-1 inh: 3.5; TDP2 inh: 5.0; PAD4 FP inh: 9.9; SIAE inh conf: -4.8

What do the screens show for `COc1cccc(CNCCO)c1OCc1ccc(Cl)cc1`?
TCR CD3 inh: -3.6; GSTO1 counter: 9.1; SIAE primary: 1.8; Apaf-1 inh: 0.4; TDP2 inh: 3.2; PAD4 FP inh: 1.9

Results for N#C/C(=C(/O)CN1CCN(c2ccccc2F)CC1)c1nc(-c2ccccc2)cs1 ?
TCR CD3 inh: 7.8; GSTO1 counter: 20.8; SIAE primary: 5.3; Apaf-1 inh: 13.3; TDP2 inh: -2.8; PAD4 FP inh: 2.6
